Assays:
[1] = target: 5-hydroxytryptamine receptor 1B (Homo sapiens, UniProt P28222); experiment: Agonist activity to the human recombinant 5-hydroxytryptamine 1B receptor; assay type: functional
Procedure, shortened: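 CHO Pro 5 cells stably transfected with human recombinant 5-HT1Dβ receptors. Compound was added to the culture medium for 30 min at 37 °C. The reaction was stopped with cold ethanolic 5 mM EDTA (2:1 v/v), and extracted cAMP was quantified by enzyme immunoassay, with serotonin as the reference agonist.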

[2] = target: T1, 5-hydroxytryptamine receptor 1D (Homo sapiens, UniProt P28221); experiment: Compound was tested for its binding affinity against human recombinant 5-hydroxytryptamine 1D receptor alpha for comparison purpose.
T1 sequence (P28221 whole entry): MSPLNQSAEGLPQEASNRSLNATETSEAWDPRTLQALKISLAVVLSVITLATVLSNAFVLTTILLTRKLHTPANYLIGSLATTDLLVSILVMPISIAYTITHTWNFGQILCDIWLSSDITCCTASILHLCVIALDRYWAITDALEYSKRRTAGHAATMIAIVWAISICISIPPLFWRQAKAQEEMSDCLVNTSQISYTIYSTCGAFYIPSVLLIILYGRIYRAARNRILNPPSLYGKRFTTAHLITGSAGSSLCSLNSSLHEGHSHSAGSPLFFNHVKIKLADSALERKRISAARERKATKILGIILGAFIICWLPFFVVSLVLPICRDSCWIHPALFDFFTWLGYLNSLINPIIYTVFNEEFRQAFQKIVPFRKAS

[3] = target: T1, 5-hydroxytryptamine receptor 1D; experiment: Compound was tested for its agonist activity against human 5-hydroxytryptamine 1D receptor alpha for comparison purpose.; assay type: functional
[4] = target: T1, 5-hydroxytryptamine receptor 1D; experiment: Compound was tested for its agonist activity against human recombinant 5-hydroxytryptamine 1D receptor alpha for comparison purpose.; assay type: functional

Sequence of 5-hydroxytryptamine receptor 1B (P28222 whole entry): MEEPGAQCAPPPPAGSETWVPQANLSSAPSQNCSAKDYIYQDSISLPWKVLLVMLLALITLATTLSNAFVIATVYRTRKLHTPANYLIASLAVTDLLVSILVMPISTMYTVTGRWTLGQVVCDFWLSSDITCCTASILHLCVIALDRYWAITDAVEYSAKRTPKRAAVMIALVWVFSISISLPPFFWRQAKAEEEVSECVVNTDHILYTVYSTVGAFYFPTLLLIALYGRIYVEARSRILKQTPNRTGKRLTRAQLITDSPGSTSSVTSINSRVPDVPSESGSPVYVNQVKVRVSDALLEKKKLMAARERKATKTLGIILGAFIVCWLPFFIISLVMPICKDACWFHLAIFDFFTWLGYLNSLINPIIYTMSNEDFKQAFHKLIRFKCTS

SMILES	Ki [1] [nM]	other results
CN(C)CCCOc1ccccc1	> 10000	–
CNCCOc1ccccc1	5960	Ki [2]: 1800 nM
CCCN(C)CCCOc1ccccc1C1CCCC1	1200	Ki [2]: 143 nM
CNCCCOc1ccccc1	3450	–
CCCCN(CC)CCOc1cccc2ccccc12	1230	Ki [2]: 112 nM
CC(C)NCCCOc1cccc2ccccc12	7660	–
CN(C)CCCNc1ccccc1	> 10000	–
CC(C)NCCCOc1cccc2[nH]ccc12	> 10000	–
CCCCN(CCCC)CCOc1cccc2ccccc12	2680	–
CC(C)NCC(O)COc1cccc2[nH]ccc12 (racemic) [PINDOLOL]	> 10000	–
CC(C)NCC(O)COc1cccc2[nH]ccc12 (single isomer, unassigned; (-)) [PINDOLOL]	2600	–

Compounds with a lower Ki [1], results first:

Ki [1] [nM]	SMILES	other results
1120	CC(C)NCCOc1cccc2[nH]ccc12	–
750	CCCN(C)CCOc1cccc2ccccc12	Ki [2]: 103 nM
470	CN(C)CCCCOc1cccc2ccccc12	–
425	CCCN(C)CCOc1ccccc1C1CCCC1	Ki [2]: 82 nM
316	CNCCOc1cccc(C)c1C	–
290	NCCCOc1cccc2ccccc12	–
260	CN(CCOc1cccc2ccccc12)Cc1ccccc1	Ki [2]: 590 nM
255	CN(C)CCCOc1cccc2ccccc12	–
200	CCCNCCOc1cccc2ccccc12	–
120	CC(C)NCCOc1cccc2ccccc12	–
107	OCCNCCOc1cccc2ccccc12	Ki [4]: 68 nM
100	NCCOc1cccc2ccccc12	–
94	CN(C)CCOc1cccc2ccccc12	–
66	CCNCCOc1cccc2ccccc12	–
26	CNCCOc1cccc2ccccc12	Ki [3]: 34 nM

Reference: ChEMBL document CHEMBL1130280, “2-(1-Naphthyloxy)ethylamines with enhanced affinity for human 5-HT1D beta (h5-HT1B) serotonin receptors” (J Med Chem, 1997)
